Assay results published in ChEMBL document CHEMBL2424590, “4-[18F]Fluoro-m-hydroxyphenethylguanidine: a radiopharmaceutical for quantifying regional cardiac sympathetic nerve density with positron emission tomography” (J Med Chem, 2013).

What was measured:
Testes [1] = test: Biodistribution in Sprague-Dawley rat testes at 20 to 120 uCi, iv after 120 mins by gamma counting analysis; type: ADME, organism-based, Testis; details: in vivo, 2 h
Method in brief: (§1)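 Male and female rats (2 per sex per time point, 280–330 g) under light isoflurane given tail-vein bolus of 20–120 μCi tracer in 0.05–0.10 mL isotonic 60 mM sodium phosphate, pH 5.4. Tissues sampled at 5, 30, 60 or 120 min, weighed and gamma-counted. Decay-corrected dpm per gram normalised to injected dpm and body weight, given as %ID·kg/g.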

Kidney [2] = test: Biodistribution in Sprague-Dawley rat kidney at 20 to 120 uCi, iv after 120 mins by gamma counting analysis; type: ADME, organism-based; details: in vivo, 2 h
Method in brief: (§2)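 Sprague-Dawley rats (280–330 g), 2 male and 2 female per time point (5, 30, 60, 120 min), under light isoflurane, received a tail-vein bolus of 20–120 μCi tracer in 0.05–0.10 mL isotonic 60 mM sodium phosphate, pH 5.4. Tissues were weighed and gamma-counted. Decay-corrected dpm/g was normalized to injected dpm per kg body weight (%ID·kg/g).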

Adrenal [3] = test: Biodistribution in Sprague-Dawley rat adrenal at 20 to 120 uCi, iv after 120 mins by gamma counting analysis; type: ADME, organism-based, Adrenal tissue; details: in vivo, 2 h; method in brief: as §2
Liver [4] = test: Biodistribution in Sprague-Dawley rat liver at 20 to 120 uCi, iv after 120 mins by gamma counting analysis; type: ADME, organism-based; details: in vivo, 2 h; method in brief: as §2
Heart [5] = test: Biodistribution in Sprague-Dawley rat heart at 20 to 120 uCi, iv after 120 mins by gamma counting analysis; type: ADME, organism-based; details: in vivo, 2 h; method in brief: as §2
Rattus norvegicus [6] = test: Biodistribution in Sprague-Dawley rat eyeballs at 20 to 120 uCi, iv after 120 mins by gamma counting analysis; type: ADME, organism-based, Eyeball of camera-type eye; details: in vivo, 2 h; method in brief: as §2
Rattus norvegicus [7] = test: Biodistribution in Sprague-Dawley rat uterus at 20 to 120 uCi, iv after 60 mins by gamma counting analysis; type: ADME, organism-based; details: in vivo, 1 h; method in brief: as §1
Kidney [8] = test: Biodistribution in Sprague-Dawley rat kidney at 20 to 120 uCi, iv after 60 mins by gamma counting analysis; type: ADME, organism-based; details: in vivo, 1 h; method in brief: as §2
Spleen = test: Biodistribution in Sprague-Dawley rat spleen at 20 to 120 uCi, iv after 60 mins by gamma counting analysis; type: ADME, organism-based; details: in vivo, 1 h; method in brief: as §1
Pancreas [9] = test: Biodistribution in Sprague-Dawley rat pancreas at 20 to 120 uCi, iv after 60 mins by gamma counting analysis; type: ADME, organism-based; details: in vivo, 1 h; method in brief: as §2
Lung = test: Biodistribution in Sprague-Dawley rat lung at 20 to 120 uCi, iv after 60 mins by gamma counting analysis; type: ADME, organism-based; details: in vivo, 1 h; method in brief: as §2
Bone = test: Biodistribution in Sprague-Dawley rat bone at 20 to 120 uCi, iv after 30 mins by gamma counting analysis; type: ADME, organism-based, Bone element; details: in vivo, 0.5 h; method in brief: as §2
Rattus norvegicus [10] = test: Biodistribution in Sprague-Dawley rat uterus at 20 to 120 uCi, iv after 30 mins by gamma counting analysis; type: ADME, organism-based; details: in vivo, 0.5 h; method in brief: as §1
Rattus norvegicus [11] = test: Biodistribution in Sprague-Dawley rat stomach at 20 to 120 uCi, iv after 30 mins by gamma counting analysis; type: ADME, organism-based; details: in vivo, 0.5 h; method in brief: as §1
Adrenal [12] = test: Biodistribution in Sprague-Dawley rat adrenal at 20 to 120 uCi, iv after 30 mins by gamma counting analysis; type: ADME, organism-based, Adrenal tissue; details: in vivo, 0.5 h; method in brief: as §2
Pancreas [13] = test: Biodistribution in Sprague-Dawley rat pancreas at 20 to 120 uCi, iv after 30 mins by gamma counting analysis; type: ADME, organism-based; details: in vivo, 0.5 h; method in brief: as §2
Liver [14] = test: Biodistribution in Sprague-Dawley rat liver at 20 to 120 uCi, iv after 30 mins by gamma counting analysis; type: ADME, organism-based; details: in vivo, 0.5 h; method in brief: as §2
Heart [15] = test: Biodistribution in Sprague-Dawley rat heart at 20 to 120 uCi, iv after 30 mins by gamma counting analysis; type: ADME, organism-based; details: in vivo, 0.5 h; method in brief: as §2
Rattus norvegicus [16] = test: Biodistribution in Sprague-Dawley rat eyeballs at 20 to 120 uCi, iv after 30 mins by gamma counting analysis; type: ADME, organism-based, Eyeball of camera-type eye; details: in vivo, 0.5 h; method in brief: as §2
Brain = test: Biodistribution in Sprague-Dawley rat brain at 20 to 120 uCi, iv after 30 mins by gamma counting analysis; type: ADME, organism-based; details: in vivo, 0.5 h; method in brief: as §2
Blood = test: Biodistribution in Sprague-Dawley rat blood at 20 to 120 uCi, iv after 5 mins by gamma counting analysis; type: ADME, organism-based; details: in vivo; method in brief: as §2
Testes [17] = test: Biodistribution in Sprague-Dawley rat testes at 20 to 120 uCi, iv after 5 mins by gamma counting analysis; type: ADME, organism-based, Testis; details: in vivo; method in brief: as §1
Rattus norvegicus [18] = test: Biodistribution in Sprague-Dawley rat uterus at 20 to 120 uCi, iv after 5 mins by gamma counting analysis; type: ADME, organism-based; details: in vivo; method in brief: as §1
Rattus norvegicus [19] = test: Biodistribution in Sprague-Dawley rat stomach at 20 to 120 uCi, iv after 5 mins by gamma counting analysis; type: ADME, organism-based; details: in vivo; method in brief: as §1
Kidney [20] = test: Biodistribution in Sprague-Dawley rat kidney at 20 to 120 uCi, iv after 5 mins by gamma counting analysis; type: ADME, organism-based; details: in vivo; method in brief: as §2
Pancreas [21] = test: Biodistribution in Sprague-Dawley rat pancreas at 20 to 120 uCi, iv after 5 mins by gamma counting analysis; type: ADME, organism-based; details: in vivo; method in brief: as §2
Liver [22] = test: Biodistribution in Sprague-Dawley rat liver at 20 to 120 uCi, iv after 5 mins by gamma counting analysis; type: ADME, organism-based; details: in vivo; method in brief: as §2
Heart [23] = test: Biodistribution in Sprague-Dawley rat heart at 20 to 120 uCi, iv after 5 mins by gamma counting analysis; type: ADME, organism-based; details: in vivo; method in brief: as §2
Rattus norvegicus [24] = test: Biodistribution in Sprague-Dawley rat eyeballs at 20 to 120 uCi, iv after 5 mins by gamma counting analysis; type: ADME, organism-based, Eyeball of camera-type eye; details: in vivo; method in brief: as §2
[25] = Drug metabolism in rhesus macaque monkey spinal column assessed as fluorine-18 level at 5 to 6 mCi, iv after 90 mins by sagittal PET analysis; type: ADME, organism-based, Macaca mulatta; details: in vivo, 1.5 h
[26] = Half life in rhesus macaque monkey plasma at 5 to 6 mCi, iv by RP-HPLC analysis; type: ADME, organism-based, Macaca mulatta
Method in brief: (§3)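 Six venous samples (1.5–2.0 mL; typically 1, 2, 4, 10, 30, 60 min) drawn during the monkey PET scan into heparin and centrifuged 1 min at 12000 × g. Plasma deproteinised with HClO₄ (final 0.4 N), spun, neutralised with KOH to pH 7.0–7.5 and filtered twice (0.22 μm). Analysed by reverse-phase HPLC (10% EtOH in 60 mM NaH₂PO₄, pH 5.4, 1.0 mL/min) with NaI(Tl) radiodetection. Decay-corrected intact fraction per sample; T1/2 is the time at which 50% of plasma activity is metabolite.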

Plasma = test: Metabolic stability in rhesus macaque monkey plasma assessed as retention time of [18F]-2-fluoro-5-(2-guanidinoethyl)phenyl hydrogen sulfate at 5 to 6 mCi, iv by RP-HPLC analysis; type: ADME, organism-based, Macaca mulatta; details: in vivo; method in brief: as §3
[27] = Drug uptake in rhesus macaque monkey heart at 5 to 6 mCi, iv after 90 mins by PET analysis in presence of 0.010 mg/kg to 1 mg/kg desipramine; type: ADME, organism-based, Macaca mulatta; details: in vivo, 1.5 h
Method in brief: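 Same monkey for all studies. Desipramine (0.010, 0.0316, 0.10 or 1.0 mg/kg; n = 1 each) in 2.0 mL saline infused i.v. over 20 min, with tracer injected 10 min after the infusion ended; 4 control studies. ROIs on myocardium and basal LV blood pool drawn on summed final four frames. Cp(t) derived from Cwb(t) × intact fraction × Cp/Cwb. Ki from compartmental modelling and Kp as Patlak slope, fitted against DMI dose to a variable-slope sigmoidal model.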

[28] = Drug uptake in rhesus macaque monkey lung at 5 to 6 mCi, iv after 90 mins by PET analysis; type: ADME, organism-based, Macaca mulatta; details: in vivo, 1.5 h
[29] = Half life in rat urinary bladder at 0.5 mCi by PET analysis; details: in vivo

N=C(N)NCCc1ccc([18F])c(O)c1
Drug uptake (Testes [1]): 0.004 %IDKg/g
Drug uptake (Kidney [2]): 0.078 %IDKg/g
Drug uptake (Adrenal [3]): 0.133 %IDKg/g
Drug uptake (Liver [4]): 0.233 %IDKg/g
Drug uptake (Heart [5]): 0.347 %IDKg/g
Drug uptake (Rattus norvegicus [6]): 0.026 %IDKg/g
Drug uptake (Rattus norvegicus [7]): 0.112 %IDKg/g
Drug uptake (Kidney [8]): 0.186 %IDKg/g
Drug uptake (Spleen): 0.253 %IDKg/g
Drug uptake (Pancreas [9]): 0.172 %IDKg/g
Drug uptake (Lung): 0.091 %IDKg/g
Drug uptake (Bone): 0.039 %ID·kg/g
Drug uptake (Rattus norvegicus [10]): 0.155 %IDKg/g
Drug uptake (Rattus norvegicus [11]): 0.11 %IDKg/g
Drug uptake (Adrenal [12]): 0.181 %IDKg/g
Drug uptake (Pancreas [13]): 0.145 %IDKg/g
Drug uptake (Liver [14]): 0.406 %IDKg/g
Drug uptake (Heart [15]): 0.602 %IDKg/g
Drug uptake (Rattus norvegicus [16]): 0.04 %IDKg/g
Drug uptake (Brain): 0.003 %IDKg/g
Drug uptake (Blood): 0.062 %ID·kg/g
Drug uptake (Testes [17]): 0.018 %IDKg/g
Drug uptake (Rattus norvegicus [18]): 0.268 %IDKg/g
Drug uptake (Rattus norvegicus [19]): 0.116 %IDKg/g
Drug uptake (Kidney [20]): 1.398 %IDKg/g
Drug uptake (Pancreas [21]): 0.137 %IDKg/g
Drug uptake (Liver [22]): 0.477 %IDKg/g
Drug uptake (Heart [23]): 0.746 %IDKg/g
Drug uptake (Rattus norvegicus [24]): 0.039 %IDKg/g
Drug metabolism [25]: Active
half-life [26]: 2.5 min
Retention_time (Plasma): 8.2 min
Drug uptake [27]: Not Active
Drug uptake [28]: Not Active
t1/2 [29]: 12 min
